Results as given in ChEMBL document CHEMBL3596140, “Bisleuconothine A Induces Autophagosome Formation by Interfering with AKT-mTOR Signaling Pathway” (J Nat Prod, 2015).
Activity calls are given as the source filed them. The calls are words filed in the database; no cut-off is given here.

What was measured:
A549 [1] = experiment: Cytostatic activity against human A549 cells by MTT assay; format: functional, cell-based
Procedure, shortened: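 A549 cells in medium with 10% FBS and 1% penicillin–streptomycin, exposed to compound for 48 h. MTT (5 mg/mL stock) added at the end of exposure, then 3 h further incubation. Formazan dissolved in DMSO and read at 550 nm (reference 700 nm) as a measure of succinate dehydrogenase activity. IC50 taken from the concentration–response curve. Microscopy used for confirmation.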

A549 [2] = experiment: Cytotoxicity against human A549 cells assessed as induction of cell death at 24 uM after 48 hrs by microscopic analysis; format: functional, cell-based
A549 [3] = experiment: Induction of reactive oxygen species generation in human A549 cells at 6 uM incubated in dark for 1 hr by H2DCFDA dye-based flow cytometric analysis; format: functional, cell-based
Procedure, shortened: (§1)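 A549 cells (4 × 10^5 cells/dish) preloaded with 20 μM H2DCFDA for 1 h, then exposed to compound (6 or 24 μM) for 1 h in the dark at 37 °C. H2O2 at 100 μM served as positive control. Cells washed, resuspended in FACS buffer with 0.3% BSA, and analysed by flow cytometry for intracellular DCF fluorescence intensity.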

A549 [4] = experiment: Induction of reactive oxygen species generation in human A549 cells at 24 uM incubated in dark for 1 hr by H2DCFDA dye-based flow cytometric analysis; format: functional, cell-based; procedure, shortened: as §1
A549 [5] = experiment: Induction of apoptosis in human A549 cells at 24 uM after 24 hrs by FITC-annexin V/propidium iodide staining-based flow cytometric analysis; format: functional, cell-based
Procedure, shortened: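 A549 cells (5 × 10^5 cells/dish) exposed to compound (24 μM, or 100 nM for vinblastine) for 24 h. Cells washed twice with PBS and stained with FITC–annexin V plus propidium iodide in FACS buffer with 0.3% BSA. Quadrant distribution read by flow cytometry against untreated cells.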

A549 [6] = experiment: Effect on Bcl-XL protein expression in human A549 cells at 24 uM after 6 to 24 hrs by Western blot analysis; format: functional, cell-based
Procedure, shortened: (§2)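 Total lysates of A549 cells harvested at 0, 6, 12 and 24 h after exposure to 24 μM test agent or 100 nM vinblastine. Proteins resolved, transferred to PVDF and probed for Bcl-xL, Mcl-1, Bcl-2, Bax-1, Bid, PUMA, Bim, Bik and p53, with antibodies diluted in BlockAce and β-actin as loading reference.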

A549 [7] = experiment: Effect on Mcl-1 protein expression in human A549 cells at 24 uM after 6 to 24 hrs by Western blot analysis; format: functional, cell-based; procedure, shortened: as §2
A549 [8] = experiment: Effect on Bcl-2 protein expression in human A549 cells at 24 uM after 6 to 24 hrs by Western blot analysis; format: functional, cell-based; procedure, shortened: as §2
A549 [9] = experiment: Effect on Bax-1 protein expression in human A549 cells at 24 uM after 6 to 24 hrs by Western blot analysis; format: functional, cell-based; procedure, shortened: as §2
A549 [10] = experiment: Effect on Bid protein expression in human A549 cells at 24 uM after 6 to 24 hrs by Western blot analysis; format: functional, cell-based; procedure, shortened: as §2
A549 [11] = experiment: Effect on Puma protein expression in human A549 cells at 24 uM after 6 to 24 hrs by Western blot analysis; format: functional, cell-based; procedure, shortened: as §2
A549 [12] = experiment: Effect on BimEL protein expression in human A549 cells at 24 uM after 6 to 24 hrs by Western blot analysis; format: functional, cell-based; procedure, shortened: as §2
A549 [13] = experiment: Effect on Bik protein expression in human A549 cells at 24 uM after 6 to 24 hrs by Western blot analysis; format: functional, cell-based; procedure, shortened: as §2
A549 [14] = experiment: Effect on p53 protein expression in human A549 cells at 24 uM after 6 to 24 hrs by Western blot analysis; format: functional, cell-based; procedure, shortened: as §2
A549 [15] = experiment: Induction of autophagy in human A549 cells assessed as increase in LC3-2 expression at 6 uM by Western blot analysis; format: functional, cell-based; settings: TDE = time-dependent effect
Procedure, shortened: (§3)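 A549 and MCF7 cells exposed to 6 μM compound, with everolimus 5 μM as autophagy positive control. Total lysates harvested at 0, 4, 8, 12 or 24 h. LC3-I and LC3-II (lipidated) levels assessed by Western blot with LC3B antibody.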

MCF7 = experiment: Induction of autophagy in human MCF7 cells assessed as LC3 lipidation at 6 uM after 4 to 24 hrs by Western blot analysis; format: functional, cell-based; procedure, shortened: as §3
A549 [16] = experiment: Prevention of autophagosome degradation in human A549 cells assessed as upregulation of p62 expression at 6 uM after 6 hrs by Western blot analysis; format: functional, cell-based
Procedure, shortened: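 A549 cells kept in serum-free medium for 1 h, then exposed to 6 μM compound or 5 μM everolimus, with or without bafilomycin A1 (400 nM), for 6 h. LC3 and p62 levels in lysates assessed by Western blot to follow autophagic flux.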

A549 [17] = experiment: Induction of autophagic punctation in human A549 cells assessed as increase of puncta with LC3 at 6 uM after 6 hrs by immunofluorescence staining-based microscopic analysis relative to control; format: functional, cell-based
Procedure, shortened: (§4)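 A549 cells on chamber slides placed in serum-free medium for 1 h, then exposed for 6 h to 6 μM compound, 5 μM everolimus or 400 nM bafilomycin A1. Fixed in ice-cold methanol for 15 min at −20 °C and blocked. Stained for LC3B, LAMP2 and p62 with Alexa Fluor 488/546/647 secondaries, mounted with DAPI, and puncta assessed by fluorescence microscopy.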

A549 [18] = experiment: Induction of autophagic punctation in human A549 cells assessed as increase of puncta with p62 at 6 uM after 6 hrs by immunofluorescence staining-based microscopic analysis relative to control; format: functional, cell-based; procedure, shortened: as §4
A549 [19] = experiment: Effect on localization of lysosome puncta with LAMP2 in human A549 cells at 6 uM after 6 hrs by immunofluorescence staining-based microscopic analysis relative to control; format: functional, cell-based; procedure, shortened: as §4
[20] = molecular target: Serine/threonine-protein kinase mTOR (Homo sapiens) (UniProt P42345); experiment: Effect on mTOR phosphorylation at ser2448 in human A549 cells at 6 uM after 3 to 24 hrs by Western blot analysis; format: cell-based
Procedure, shortened: (§5)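 A549 total lysates harvested 3, 6, 12 or 24 h after exposure to 6 μM compound or 5 μM everolimus. Western blot on PVDF with antibodies to phospho-mTOR Ser2448, phospho-AKT Thr308 and Ser473, phospho-p70S6K Thr389, phospho-PDK1 Ser241 and PRAS40 Thr246, alongside total proteins and β-actin.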

[21] = molecular target: Serine/threonine-protein kinase mTOR (Homo sapiens) (UniProt P42345); experiment: Inhibition of mTOR in human A549 cells assessed as downregulation of p70S6K phosphorylation at thr389 at 6 uM after 3 to 24 hrs by Western blot analysis; format: cell-based; procedure, shortened: as §5
A549 [22] = experiment: Inhibition of AKT in human A549 cells assessed as downregulation of PRAS40 phosphorylation at thr246 at 6 uM after 3 to 12 hrs by Western blot analysis; format: cell-based; procedure, shortened: as §5
A549 [23] = experiment: Inhibition of AKT phosphorylation at thr308 in human A549 cells at 6 uM after 3 to 24 hrs by Western blot analysis; format: cell-based; procedure, shortened: as §5
A549 [24] = experiment: Inhibition of AKT phosphorylation at Ser473 in human A549 cells at 6 uM after 3 to 6 hrs by Western blot analysis; format: cell-based; procedure, shortened: as §5
[25] = molecular target: T1, 3-phosphoinositide-dependent protein kinase 1 (Homo sapiens) (UniProt O15530); experiment: Effect on PDK1 phosphorylation at Ser241 in human A549 cells at 6 uM after 3 to 24 hrs by Western blot analysis; format: cell-based; procedure, shortened: as §5
T1 sequence (whole entry): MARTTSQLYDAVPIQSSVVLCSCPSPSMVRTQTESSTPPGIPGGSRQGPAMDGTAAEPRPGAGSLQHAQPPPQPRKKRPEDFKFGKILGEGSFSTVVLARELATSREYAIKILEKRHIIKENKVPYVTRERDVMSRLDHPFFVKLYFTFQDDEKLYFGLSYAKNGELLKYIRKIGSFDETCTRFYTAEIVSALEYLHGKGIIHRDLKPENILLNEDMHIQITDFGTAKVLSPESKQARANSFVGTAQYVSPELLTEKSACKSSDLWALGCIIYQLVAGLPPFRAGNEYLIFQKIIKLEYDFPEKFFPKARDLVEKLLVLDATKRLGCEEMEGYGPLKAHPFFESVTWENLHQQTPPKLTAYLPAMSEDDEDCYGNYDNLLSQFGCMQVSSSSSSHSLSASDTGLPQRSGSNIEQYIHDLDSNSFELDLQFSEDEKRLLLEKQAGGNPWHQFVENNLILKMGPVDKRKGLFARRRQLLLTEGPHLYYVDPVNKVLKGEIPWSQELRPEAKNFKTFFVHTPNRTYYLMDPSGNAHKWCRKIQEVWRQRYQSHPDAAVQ

A549 [26] = experiment: Effect on morphological changes in lysosome puncta in human A549 cells at 6 uM after 6 hrs by immunofluorescence staining-based microscopic analysis relative to control; format: functional, cell-based; procedure, shortened: as §4
A549 [27] = experiment: Induction of autophagy in human A549 cells assessed as increase in LC3-2 expression at 6 uM after 4 to 24 hrs by Western blot analysis

## CC[C@@]12CCCN3CCc4c(n(c5ccccc45)[C@H](c4ccc(O)c5c4N[C@@H]4CC[C@@]6(CC)CCCN7CC[C@@]54[C@H]76)C1)[C@H]32 [BISLEUCONOTHINE A]
A549 [1]
  Activity: Dose-dependent effect
  IC50: 8 µM
A549 [2]
  Activity: Active
A549 [3]
  Activity: inactive
A549 [4]
  Activity: Active
A549 [5]
  Activity: inactive
A549 [6]
  Activity: inactive
A549 [7]
  Activity: inactive
A549 [8]
  Activity: inactive
A549 [9]
  Activity: inactive
A549 [10]
  Activity: inactive
A549 [11]
  Activity: inactive
A549 [12]
  Activity: inactive
A549 [13]
  Activity: inactive
A549 [14]
  Activity: inactive
A549 [15]
  Activity: tde
MCF7
  Activity: Active
A549 [16]
  Activity: Active
A549 [17]
  Activity: Active
A549 [18]
  Activity: Active
A549 [19]
  Activity: Active
[20]
  Activity: inactive
[21]
  inhibition: Active
A549 [22]
  inhibition: Active
A549 [23]
  inhibition: Active
A549 [24]
  inhibition: Active
[25]
  Activity: inactive
A549 [26]
  Activity: Active
A549 [27]
  Activity: Active
